Measured values reported in ChEMBL document CHEMBL4152262, “Design, synthesis and evaluation of novel multi-target-directed ligands for treatment of Alzheimer's disease based on coumarin and lipoic acid scaffolds” (Eur J Med Chem, 2018).
Activity calls are given as the source filed them. The calls are words filed in the database; no cut-off is given here.

Key:
PC-12 [1] = test: Neuroprotection against H2O2-induced cell death in rat PC12 cells assessed as cell viability at 1 uM preincubated for 3 hrs followed by H2O2 stimulation measured after 2 hrs by MTT assay (reference value: 25.2 to 41.8%); assay type: functional; conditions: read-out: Activity
[2] = biological target: Amyloid-beta precursor protein (Homo sapiens) (UniProt P05067); test: Potency index, ratio of compound effect to donepezil effect for inhibition of amyloid beta (1 to 42) (unknown origin) self-induced aggregation at 100 uM
Amyloid-beta precursor protein (Homo sapiens), sequence (P05067 whole entry): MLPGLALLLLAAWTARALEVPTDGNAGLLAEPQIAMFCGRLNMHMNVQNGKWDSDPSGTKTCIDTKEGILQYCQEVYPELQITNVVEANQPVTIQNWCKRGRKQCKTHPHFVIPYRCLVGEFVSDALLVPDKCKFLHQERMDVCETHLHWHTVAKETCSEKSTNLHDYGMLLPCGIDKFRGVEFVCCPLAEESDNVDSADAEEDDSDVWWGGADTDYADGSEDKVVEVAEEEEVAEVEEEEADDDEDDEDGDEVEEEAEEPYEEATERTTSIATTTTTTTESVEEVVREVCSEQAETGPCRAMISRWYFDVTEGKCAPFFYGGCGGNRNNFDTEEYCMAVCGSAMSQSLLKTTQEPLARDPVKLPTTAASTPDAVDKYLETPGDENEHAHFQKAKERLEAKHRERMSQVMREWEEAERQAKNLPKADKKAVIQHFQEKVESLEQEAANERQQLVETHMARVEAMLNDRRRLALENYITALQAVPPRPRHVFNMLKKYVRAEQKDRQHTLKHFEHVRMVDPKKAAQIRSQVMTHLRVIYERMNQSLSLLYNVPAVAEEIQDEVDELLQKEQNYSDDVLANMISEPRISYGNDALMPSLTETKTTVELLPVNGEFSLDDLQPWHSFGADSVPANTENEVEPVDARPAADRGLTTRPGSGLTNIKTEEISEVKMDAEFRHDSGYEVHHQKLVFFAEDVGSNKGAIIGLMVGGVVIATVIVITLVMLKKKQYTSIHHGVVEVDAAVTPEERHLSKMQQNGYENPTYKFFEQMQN

[3] = biological target: Acetylcholinesterase (Homo sapiens) (UniProt P22303); test: Potency index, ratio of compound effect to donepezil effect for inhibition of recombinant human AChE-induced amyloid beta (1 to 42) aggregation at 100 uM
Acetylcholinesterase (Homo sapiens), sequence (P22303 whole entry): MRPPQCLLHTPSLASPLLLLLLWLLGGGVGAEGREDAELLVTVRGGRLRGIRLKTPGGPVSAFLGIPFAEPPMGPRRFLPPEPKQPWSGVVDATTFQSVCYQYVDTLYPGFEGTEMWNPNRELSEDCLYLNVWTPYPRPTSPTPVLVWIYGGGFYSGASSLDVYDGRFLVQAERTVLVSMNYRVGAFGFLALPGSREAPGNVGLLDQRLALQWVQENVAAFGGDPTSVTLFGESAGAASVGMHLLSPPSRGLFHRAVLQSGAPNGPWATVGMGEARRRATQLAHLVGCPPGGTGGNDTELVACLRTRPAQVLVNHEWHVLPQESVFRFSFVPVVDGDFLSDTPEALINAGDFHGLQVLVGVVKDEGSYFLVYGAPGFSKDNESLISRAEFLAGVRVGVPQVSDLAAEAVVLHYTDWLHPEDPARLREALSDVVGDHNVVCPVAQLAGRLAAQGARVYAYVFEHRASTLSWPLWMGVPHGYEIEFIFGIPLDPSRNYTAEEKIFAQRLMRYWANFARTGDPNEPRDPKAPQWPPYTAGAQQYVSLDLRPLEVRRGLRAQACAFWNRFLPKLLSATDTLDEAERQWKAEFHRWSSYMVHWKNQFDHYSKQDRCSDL
How it was run: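 Prefibrillated Aβ1-42 (prepared 72 h at 37 °C in PBS/1% ammonium hydroxide) was coincubated with human recombinant AChE (0.01 u/mL) in 0.05 M KP buffer pH 7.4, 37 °C, 48 h, with or without compound or donepezil at 100 µM. ThT added; fluorescence read at ex 448/em 490 nm. % inhibition from intensities with vs without inhibitor; three experiments.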

SH-SY5Y = test: Inhibition of amyloid beta (1 to 42) (unknown origin)-induced cell death in human SH-SY5Y cells assessed as cell viability at 10 uM preincubated for 3 hrs followed by amyloid beta (1 to 42) addition measured after 24 hrs by MTT assay relative to control; assay type: functional; conditions: read-out: Activity
How it was run: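 SH-SY5Y cells grown in DMEM with 10% FBS, 1% L-glutamine and antibiotics, seeded at 5×10^3/well. Pretreated 3 h with compound (10 or 50 µM), then Aβ1-42 10 µM added for 24 h. MTT, formazan dissolved in DMSO, A570. Viability as blank-corrected % of untreated control; three independent experiments, mean ± SEM.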

PC-12 [4] = test: Inhibition of H2O2-induced ROS generation in rat PC12 cells assessed as intracellular ROS level at 10 uM preincubated for 6 hrs followed by H2O2 addition measured after 18 hrs by DCFH-DA staining based fluorimetric method relative to control; assay type: functional; design: scale not given: the % may be the effect or the level left
How it was run: (§1)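 PC12 cells at 1×10^4/well in RPMI with 10% FBS and penicillin/streptomycin, 24 h at 37 °C, 5% CO2. Test samples (1, 5, 10, 50 µM; ≤0.5% DMSO) for 6 h, PBS wash, then H2O2 150 µM for 18 h. Loaded with 10 µM DCFH-DA for 30 min at 37 °C in the dark, washed twice. DCF fluorescence read at ex 485/em 528 nm as % of untreated control. Three independent experiments, mean ± SEM.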

PC-12 [5] = test: Inhibition of H2O2-induced ROS generation in rat PC12 cells assessed as intracellular ROS level at 1 uM preincubated for 6 hrs followed by H2O2 addition measured after 18 hrs by DCFH-DA staining based fluorimetric method relative to control; assay type: functional; design: scale not given: the % may be the effect or the level left; how it was run: as §1
[6] = Metal chelating activity assessed as compound-Mg2+ complex formation at 20 uM after 30 mins by UV-visible spectrophotometric analysis
How it was run: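 Compound (final 20 µM in methanol) mixed with metal salt (CuCl2, FeSO4, ZnCl2, AlCl3, MgCl2 or CaCl2, final 20 µM in methanol). After 30 min at room temperature, UV spectra recorded from 200 to 500 nm in 1-cm quartz cells on a dual-beam spectrophotometer.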

Compound: COc1ccc(-c2cc3ccc(OCCCn4cc(CNC(=O)CCCCC5CCSS5)nn4)cc3oc2=O)cc1OC (configuration not stated)
- viability at 1 µM (PC-12 [1]): 39.3%
- Ratio [2]: 2
- Ratio [3]: 2
- viability at 10 µM (SH-SY5Y): 64.7%
- Activity (PC-12 [4]): 43.04%
- Activity (PC-12 [5]): 88.84%
- Activity [6]: inactive
